Assay results reported in ChEMBL document CHEMBL3588757, “Structure-based design, synthesis and biological testing of piperazine-linked bis-epipodophyllotoxin etoposide analogs” (Bioorg Med Chem, 2015).

Columns and labels:
CCRF-CEM [1] = assay: Cytotoxicity against human CCRF-CEM cells assessed as cell growth at 5 uM by SRB assay; type: functional; settings: read-out: Activity
UACC-257 [2] = assay: Cytotoxicity against human UACC257 cells assessed as cell growth at 50 uM by SRB assay; type: functional; settings: read-out: Activity
HCT-15 [3] = assay: Cytotoxicity against human HCT15 cells assessed as cell growth at 5 uM by SRB assay; type: functional; settings: read-out: Activity
In short: (§1)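 Measured in the NCI-60 human tumour cell line panel using five-dose testing. Growth was recorded at each dose for each cell line, and a GI50 was derived for each line.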

HCT-15 [4] = assay: Cytotoxicity against human HCT15 cells assessed as cell growth at 50 uM by SRB assay; type: functional; settings: read-out: Activity; in short: as §1
BT-549 = assay: Cytotoxicity against human BT549 cells assessed as cell growth at 0.5 uM by SRB assay; type: functional; settings: read-out: Activity
UACC-257 [5] = assay: Cytotoxicity against human UACC257 cells by SRB assay; type: functional
In short: (§2)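 NCI-60 panel screen; 5-dose testing giving GI50 per cell line, plus a single 10 µM one-dose test. Method details not given beyond the NCI screen.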

K562 = assay: Cytotoxicity against human K562 cells assessed as cell growth inhibition after 72 hrs by MTS assay; type: functional, cell-based; settings: K562, 72 h
SF-295 [6] = assay: Cytotoxicity against human SF295 cells by SRB assay; type: functional; in short: as §2
SNB-19 = assay: Cytotoxicity against human SNB19 cells assessed as cell growth at 0.05 uM by SRB assay; type: functional; settings: read-out: Activity
SR = assay: Cytotoxicity against human SR cells assessed as cell growth at 0.5 uM by SRB assay; type: functional; settings: read-out: Activity
OVCAR-3 = assay: Cytotoxicity against human OVCAR3 cells assessed as cell growth at 50 uM by SRB assay; type: functional; settings: read-out: Activity
U-251 = assay: Cytotoxicity against human U251 cells assessed as cell growth at 0.5 uM by SRB assay; type: functional; settings: read-out: Activity
MOLT-4 = assay: Cytotoxicity against human MOLT4 cells assessed as cell growth at 0.05 uM by SRB assay; type: functional; settings: read-out: Activity
CCRF-CEM [7] = assay: Cytotoxicity against human CCRF-CEM cells assessed as cell growth at 50 uM by SRB assay; type: functional; settings: read-out: Activity
[8] = Cytotoxicity against human NCI-ADR-RES cells assessed as cell growth at 50 uM by SRB assay; type: functional; settings: read-out: Activity
MDA-MB-435 = assay: Cytotoxicity against human MDA-MB-435 cells assessed as cell growth at 0.005 uM by SRB assay; type: functional; settings: read-out: Activity
NCI-H226 = assay: Cytotoxicity against human NCI-H226 cells assessed as cell growth at 50 uM by SRB assay; type: functional; settings: read-out: Activity
MCF7 = assay: Cytotoxicity against human MCF7 cells assessed as cell growth at 0.05 uM by SRB assay; type: functional; settings: read-out: Activity
SF-295 [9] = assay: Cytotoxicity against human SF295 cells assessed as cell growth at 50 uM by SRB assay; type: functional; settings: read-out: Activity
[10] = Cytotoxicity against human Hs578T cells assessed as cell growth at 5 uM by SRB assay; type: functional; settings: Hs-578T, read-out: Activity; in short: as §1
MDA-MB-231 = assay: Cytotoxicity against human MDA-MB-231/ATCC cells assessed as cell growth at 0.05 uM by SRB assay; type: functional; settings: read-out: Activity
786-0 = assay: Cytotoxicity against human 786-0 cells assessed as cell growth at 5 uM by SRB assay; type: functional; settings: read-out: Activity
UACC-257 [11] = assay: Cytotoxicity against human UACC257 cells assessed as cell growth at 5 uM by SRB assay; type: functional; settings: read-out: Activity
HL-60(TB) = assay: Cytotoxicity against human HL-60(TB) cells assessed as cell growth at 0.05 uM by SRB assay; type: functional; settings: read-out: Activity; in short: as §1
UACC-257 [12] = assay: Cytotoxicity against human UACC257 cells assessed as cell growth at 0.05 uM by SRB assay; type: functional; settings: read-out: Activity
T47D = assay: Cytotoxicity against human T47D cells assessed as cell growth at 0.5 uM by SRB assay; type: functional; settings: read-out: Activity
[13] = read-out: LC50 (the source's name)
[14] = read-out: pLC50 (the source's name) (converted)

Structure (SMILES): COc1cc([C@@H]2c3cc4c(cc3[C@@H](NC(=O)CN3CCN(CCCCCCCCCCN5CCN(CC(=O)N[C@@H]6c7cc8c(cc7[C@@H](c7cc(OC)c(O)c(OC)c7)[C@H]7C(=O)OC[C@@H]76)OCO8)CC5)CC3)[C@H]3COC(=O)[C@H]23)OCO4)cc(OC)c1O
- growth at 5 µM (CCRF-CEM [1]): -10%
- growth at 50 µM (UACC-257 [2]): -58%
- growth at 5 µM (HCT-15 [3]): -69%
- growth at 50 µM (HCT-15 [4]): -64%
- growth at 0.5 µM (BT-549): 58%
- GI50 (UACC-257 [5]; read-out: GI50): 0.679 µM
- CC50 (UACC-257 [5]; [13]): 2.63 µM
- TGI (UACC-257 [5]; read-out: TGI): 1.34 µM
- GI50 (UACC-257 [5]; read-out: pGI50 (converted)): 0.676 µM
- CC50 (UACC-257 [5]; [14]): 2.63 µM
- TGI (UACC-257 [5]; read-out: pTGI (converted)): 1.35 µM
- IC50 (K562): 0.044 µM
- GI50 (SF-295 [6]; read-out: GI50): 0.894 µM
- CC50 (SF-295 [6]; [13]): > 50 µM
- TGI (SF-295 [6]; read-out: TGI): 9.49 µM
- GI50 (SF-295 [6]; read-out: pGI50 (converted)): 0.891 µM
- CC50 (SF-295 [6]; [14]): > 50.1 µM
- TGI (SF-295 [6]; read-out: pTGI (converted)): 9.55 µM
- growth at 0.05 µM (SNB-19): 93%
- growth at 0.5 µM (SR): 33%
- growth at 50 µM (OVCAR-3): -50%
- growth at 0.5 µM (U-251): 51%
- growth at 0.05 µM (MOLT-4): 67%
- growth at 50 µM (CCRF-CEM [7]): 2%
- growth at 50 µM [8]: 23%
- growth at 0.005 µM (MDA-MB-435): 96%
- growth at 50 µM (NCI-H226): -95%
- growth at 0.05 µM (MCF7): 61%
- growth at 50 µM (SF-295 [9]): -44%
- growth at 5 µM [10]: 41%
- growth at 0.05 µM (MDA-MB-231): 92%
- growth at 5 µM (786-0): -13%
- growth at 5 µM (UACC-257 [11]): -97%
- growth at 0.05 µM (HL-60(TB)): 69%
- growth at 0.05 µM (UACC-257 [12]): 97%
- growth at 0.5 µM (T47D): 49%
